# Experimental data reported in the RNAGym collection of RNA variant scans (doi:10.1038/s41586-018-0170-7).
# B1: tRNA (parent)
# chain: GUUCCGUUGGCGUAAUGGUAACGCGUCUCCCUCCUAAGGAGAAGACUGCGGGUUCGAGUCCCGUACGGAACG
# Variants of: B1
# Assay: yeast fitness, log relative to wild type (ln ratio); higher = fitter; tRNA-Arg(CCU), competitive growth, 37 C, 1 M NaCl
# In short: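 A combinatorial tRNA-Arg(CCU) variant library was carried on a HIS3 centromeric plasmid in BY4742 lacking the chromosomal gene, from two independent transformations. Pools grew 4 generations in SC-HIS at 30 °C, then ~6.5 generations (~26.5 h) in SC-HIS 1M NaCl at 37 °C, with three outputs per input. Variants were counted by 125 bp paired-end Illumina sequencing. Fitness is ln of each genotype's generations (OD-scaled log2 output/input frequency, inverse-variance weighted across replicates) over the wild-type's.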
row,Variant,yeast fitness (ln)
1,G1A U2G G6U C27U A43C A69G A70G,-0.326
2,G1A U2G G6U C27U A43C A69G A70U,-0.454
3,G1A U2G G6U A43C C46U C71U,-0.335
4,G1A U2G G6U A43C C66U A69G A70G,-0.371
5,G1A U2G G6U A43C C66U A69G A70U,-0.255
6,G1A U2G G6U C27U A43C C46U C66U A69G A70U C71U,-0.434
7,G1A U2G G6U C27U A69G A70G C71U,-0.448
8,G1A U2G G6U C46U C66U A70U,-0.184
9,G1A U2G G6U C46U C66U A70G,-0.238
10,U2C C27U A43C,-0.0586
11,G1A U2G G6U C66A A70U,-0.329
12,G1A U2G G6U C27U A43C C46U C66A A69G A70U C71U,-0.431
13,G1A U2G G6U C46U,-0.0886
14,G1A U2G G6U A43C A70U C71U,-0.41
15,U2C A43C C66A C71U,-0.169
16,G1A U2G G6U A43C C46U C66A A69G A70U C71U,-0.314
17,G1A U2G G6U C27U C46U C66U A69G A70U,-0.339
18,G1A U2G G6U C27U C46U C66U A69G A70G,-0.308
19,G1A U2G G6U C27U C46U C66A A70G,-0.148
20,G1A U2G G6U C27U C46U C66A A70U,-0.322
21,G1A U2G G6U C27U C66A A70U,-0.27

row,Variant,yeast fitness (ln)
1,G1A U2G G6U C27U C66A A70G,-0.268
2,G1A U2G G6U A43C C46U C66U A70G,-0.344
3,G1A U2G G6U A43C C46U C66U A70U,-0.275
4,G1A U2G G6U A43C C46U C66A,-0.364
5,G1A U2G G6U A43C C46U C66U,-0.271
6,U2C C27U A43C A70G C71U,-0.0236
7,G1A U2G G6U C46U C66A A69G A70U,-0.0992
8,G1A U2G G6U C27U A70G C71U,-0.326
9,G1A U2G G6U A43C C46U C66U A70G C71U,-0.418
10,G1A U2G G6U C27U C66U A70U C71U,-0.434
11,U2C A43C C46U C66A A69G A70G,-0.15
12,U2C A43C C46U C66A A69G A70U,-0.0111
13,G1A U2G G6U C46U C66U A69G A70G C71U,-0.244
14,G1A U2G G6U C66A A69G A70U C71U,-0.335
15,G1A U2G G6U C27U A43C C46U C66A,-0.25
16,G1A U2G G6U C27U A43C C46U C66U,-0.434
17,U2C A43C C66A A70U C71U,-0.275
18,G1A U2G G6U A43C A69G A70U C71U,-0.428
19,G1A U2G G6U A70G,-0.235
20,G1A U2G G6U A70U,-0.166
21,U2C A69G C71U,-0.158

row,Variant,yeast fitness (ln)
1,G1A U2G G6U C27U A43C C46U C66A A70U C71U,-0.626
2,G1A U2G G6U C27U A69G A70G,-0.376
3,G1A U2G G6U C27U A69G A70U,-0.362
4,U2C C27U A43C A69G A70U,-0.136
5,U2C C27U A43C A69G A70G,-0.0551
6,G1A U2G G6U C46U A69G C71U,-0.3
7,G1A U2G G6A C66U A70U C71U,-0.0116
8,G1A U2G G6U C27U C66U A69G A70U C71U,-0.407
9,G1A U2G G6U A43C C46U,-0.117
10,G1A U2G G6U C27U A43C C71U,-0.329
11,G1A U2G G6U A43C A70G,-0.263
12,G1A U2G G6U A43C A70U,-0.257
13,G1A U2G G6U A43C C46U C66A A70G C71U,-0.153
14,U2C A43C C46U A70U C71U,-0.0761
15,U2C A43C C46U A69G C71U,-0.0944
16,G1A U2G G6U A43C C46U A69G A70U,-0.354
17,G1A U2G G6U A43C C46U A69G A70G,-0.334
18,G1A U2G G6U C27U A43C C66U A70U C71U,-0.429
19,G1A U2G G6U A43C C66A A70U C71U,-0.387
20,G1A U2G G6U A43C C66A A69G A70U C71U,-0.351
21,G1A U2G G6U C71U,-0.196

row,Variant,yeast fitness (ln)
1,G1A U2G G6U A70G C71U,-0.256
2,G1A U2G G6U C27U C46U A69G C71U,-0.26
3,U2C A69G,-0.0379
4,G1A U2G G6U A43C C66U A70U C71U,-0.237
5,U2C A43C C46U A69G A70G C71U,-0.00607
6,G1A U2G G6U C27U A43C C46U C66U A70U,-0.383
7,G1A U2G G6U C27U A43C C46U C66U A70G,-0.564
8,U2C A43C C46U C66U A69G A70G C71U,-0.315
9,G1A U2G G6U C27U C46U,-0.217
10,G1A U2G G6U C27U C66U A69G C71U,-0.425
11,G1A U2G G6U C46U C66U C71U,-0.257
12,G1A U2G G6U C27U C66U A69G A70G,-0.333
13,G1A U2G G6U C27U C66U A69G A70U,-0.307
14,G1A U2G G6U C27U A43C C66U A70U,-0.47
15,G1A U2G G6U C27U A43C C66U A70G,-0.4
16,G1A U2G G6U A43C C66U A70G C71U,-0.419
17,U2C A43C C46U C66U C71U,-0.19
18,G1A U2G G6U C46U C66U A70G C71U,-0.216
19,G1A U2G G6U C66U A69G A70U C71U,-0.553
20,G1A U2G G6U C27U A43C C66A A69G A70G C71U,-0.461
